Bioassay records as filed in PubChem BioAssay.
SENP1 inh: SENP1 (human) catalytic domain inhibition | Q9P0U3 | recombinant SENP1 catalytic domain, CyPet-SUMO1-YPet FRET cleavage | inhibition, % at 10 µM | 360,000 tested, 0.21% active;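 active means inhibition at least 30% at 10 µM, raw YFP signal under a set limit, fluorescence ratio 0.5 to 1.5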;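 further: 0% = enzyme with DMSO and 100% = no enzyme wells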
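Assay system: hSENP1 catalytic domain, recombinant. Amount: SENP1 enzyme, 20 pM final. Schedule: 50 min reaction, RT, dark. Technique: FRET, CFP and YFP emission. Control set: no-enzyme wells low, DMSO-plus-enzyme wells high control.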
SENP7 block: SENP7 protease inhibition. inhibition, % at 5 µM. recombinant SENP7, Z-RLRGG-aminoluciferin luminescence, 40 min. 330,000 tested, 1.5% active;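 active means inhibition above about 50% at the single test dose, limit read from the data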;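 further: plate controls were DMSO with enzyme for no effect and no enzyme buffer wells for full effect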
SENP6 block: SENP6 protease inhibition. Q9GZR1. Recombinant SENP6 catalytic domain, aminoluciferin luminescence. inhibition, % at 10 µM. 330,000 tested, 1.8% active;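 active means inhibition above about 50% at the single tested dose, limit read from the data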;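 further: plate controls were DMSO wells with enzyme for no effect and DMSO wells lacking enzyme for full effect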
SENP8 block-1: inhibitors of human SENP8 protease | Q96LD8 | recombinant SENP8, Nedd8 substrate fluorescence | inhibition, % at 20 µM | 360,000 tested, 0.64% active | AID 602440; in the data active means inhibition mostly above about 40%, no sharp cut-off; inactive means mostly below about 27%
Target sequence (Q96LD8 whole entry, looked up): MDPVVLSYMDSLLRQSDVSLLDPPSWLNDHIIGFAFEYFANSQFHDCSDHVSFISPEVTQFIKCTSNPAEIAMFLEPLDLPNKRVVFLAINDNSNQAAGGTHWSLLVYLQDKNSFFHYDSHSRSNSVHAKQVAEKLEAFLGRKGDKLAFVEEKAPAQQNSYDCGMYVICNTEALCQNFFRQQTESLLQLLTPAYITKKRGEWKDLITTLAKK
SENP8 block-2: SENP8 protease inhibition; 330,000 tested, 1.2% active; Q96LD8; purified SENP8, Z-RLRGG-aminoluciferin cleavage, luminescence; inhibition, % at 10 µM; in the data active means inhibition above about 50%
Platelet DG rel: modulates dense granule release in human platelets; 300,000 tested, 0.22% active; inhibition, %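 (compounds screened at 7.5 µM in platelet-rich plasma)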; human platelet-rich plasma, SFLLRN dense granule ATP release, luminescence;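 active means mean replicate score, as percent of positive control, at or above 50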
SENP8 conf: human SENP8 inhibition, confirmed; 6,200 tested, 40% active; inhibition, % at 12.5 µM; shares compounds with SENP7 block; Recombinant SENP8, Z-RLRGG-aminoluciferin luminescence, 60 min;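 active means mean inhibition across replicates above about 50%, limit read from the data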
SENP6 conf: human SENP6 inhibition, confirmed; recombinant SENP6, Z-RLRGG-aminoluciferin luminescence; AID 488915; shares compounds with SENP7 block; 6,200 tested, 58% active; inhibition, % at 12.5 µM
SENP7 confirm: confirmation of human SENP7 protease inhibitors; inhibition, % at 12.5 µM; shares compounds with SENP7 block; recombinant SENP7, Z-RLRGG-aminoluciferin luminescence, 40 min; 6,200 tested, 69% active
Casp3 select: caspase-3 inhibition (SENP selectivity assay) | shares compounds with SENP7 block | purified caspase-3, Z-DEVD-aminoluciferin luminescence, 60 min | inhibition, % at 12.5 µM | 6,200 tested, 60% active;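 active means mean inhibition above about 50%, limit read from the data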;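 further: plate controls were enzyme with DMSO for no effect and wells without caspase-3 for full effect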
Target sequence (P42574 28-227 limits assumed): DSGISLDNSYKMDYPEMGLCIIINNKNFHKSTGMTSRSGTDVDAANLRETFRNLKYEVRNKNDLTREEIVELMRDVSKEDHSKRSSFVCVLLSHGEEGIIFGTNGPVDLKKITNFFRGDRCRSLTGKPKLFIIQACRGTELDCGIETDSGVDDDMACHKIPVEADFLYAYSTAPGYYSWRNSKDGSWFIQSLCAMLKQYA
Luc interf: luminescence interference (SENP counter-screen). shares compounds with SENP7 block. Pre-incubated SENP8/Z-RLRGG-aminoluciferin, luciferase luminescence interference. inhibition, % at 12.5 µM. 6,200 tested, 39% active;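 active means mean inhibition above about 50% when retested at one dose, limit read from the data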;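 further: plate controls were DMSO wells with completed reaction for no effect and substrate without enzyme for full effect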
* marks the source's active call; other numbers are inactive results; . = not tested or not shown. Only some compounds are listed: those with a hit (about 2.6% of all), similar ones and a draw of the others.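 How the source made its calls, unless noted: active means mean inhibition above about 50% in the one-dose retest (limit read from the data); inactive means the rest.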

SMILES	SENP1 inh	SENP7 block	SENP6 block	SENP8 block-1	SENP8 block-2	Platelet DG rel	SENP8 conf	SENP6 conf	SENP7 confirm	Casp3 select	Luc interf
COc1ccc(N(C(=O)c2ccco2)S(=O)(=O)c2cc(Cl)c(Cl)cc2Cl)cc1	1	1	-1	6	3	0	.	.	.	.	.
CN(N=Nc1cccc([N+](=O)[O-])c1)c1ccccc1	0	47	51*	21	39	-6	43	50*	73*	39	26
COc1ccc2[nH]c3c(NCCN4CCCCC4)ncnc3c2c1	-2	-3	-54	-263	-10	-2	.	.	.	.	.
Cc1nn(-c2ccccc2)nc1CNC(=O)C1CC1	0	-6	-8	10	-3	3	.	.	.	.	.
Cc1csc(NC(=O)c2cc3c(s2)CCC3)n1	0	87*	90*	-78	82*	23	89*	88*	99*	89*	91*
N#Cc1c(/N=C/c2cccs2)sc2c1CCC2	-11	95*	65*	28	79*	8	35	35	22	34	22
O=C1CCCC(O)=C1N=Nc1cccc(C(=O)O)c1	-1	80*	77*	21	61*	-7	14	78*	96*	22	70*
Cn1c(C(=O)NCCc2ccccc2)cc(=O)n(C)c1=O	2	0	20	16	1	6	.	.	.	.	.
C(=C\c1ccc2ccccc2n1)/c1ccccc1	1	98*	98*	-410	98*	45	99*	101*	104*	99*	97*
COc1cc(-c2nnc(SCc3cc(=O)oc4cc(C)ccc34)o2)cc(OC)c1OC	-2	7	0	-87	0	12	.	.	.	.	.
CCN1CCN(c2ccc(NC(=O)c3cccc(OCc4ccccc4)c3)cc2)CC1	1	24	56*	7	16	-5	0	-3	8	9	4
COc1ccc(C(=O)NNC(=O)c2ccccn2)cc1	7	100*	99*	8	97*	77*	98*	99*	102*	98*	98*
Cc1ccc(C(=O)ONc2ccc(N=O)cc2)cc1	4	100*	96*	26	98*	59*	30	101*	104*	90*	31
O=C(Nc1ccc2c(c1)CCC2)c1cccc(F)c1	0	92*	88*	9	76*	-7	91*	91*	100*	88*	90*
COc1ccc(-c2nc3ccccc3s2)cc1	-1	.	.	-218	.	.	.	.	.	.	.
O=C(/C=C/c1ccc(O)c(O)c1)NC(=O)c1ccccc1O	3	59*	74*	-7	69*	1	0	64*	90*	38	74*
O=C(c1cccs1)N1CCc2ccccc21	-1	61*	60*	8	40	4	35	38	80*	76*	59*
Cc1nc(C)c(-c2csc(Nc3ccccn3)n2)s1	1	54*	74*	-17	61*	1	37	65*	88*	46	68*
Cc1ccc(Nc2ncnc3c2oc2ccccc23)cc1	1	33	66*	-283	35	1	-7	23	74*	28	9
O=C(NC1=NCCS1)c1ccccc1Cl	-1	-6	-8	17	0	-1	.	.	.	.	.
Cc1c([N+](=O)[O-])cc(C(=O)NCc2ccc(F)cc2)cc1[N+](=O)[O-]	3	1	-10	13	-3	1	.	.	.	.	.
